Laboratory results: ChEMBL document CHEMBL1127659, “In vitro and in vivo activities of reduced-size antagonists of luteinizing hormone-releasing hormone” (J Med Chem, 1994)
Values after ≈ are worked out from the molar mass of the structure shown. Values belong to the compound of their own block, whether it stands above or below them. Where a SMILES comes first, the peptide text is derived from it. [ ]: non-standard residue; d: D form. The star is where a group is joined. Propanoyl(3-(4-F-phenyl)) = O=C(CCc1ccc(F)cc1)*; dPhe(4-Cl) = N[C@H](Cc1ccc(Cl)cc1)C(=O)O; d1Nal = N[C@H](Cc1cccc2ccccc12)C(=O)O; d2Nal = N[C@H](Cc1ccc2ccccc2c1)C(=O)O; Lys(iPr) = CC(C)NCCCC[C@H](N)C(=O)O; NMeY = CN[C@@H](Cc1ccc(O)cc1)C(=O)O; d3Pal = N[C@H](Cc1cccnc1)C(=O)O; Nicotinoyl = O=C(c1cccnc1)*

Assays:
Rattus norvegicus [1] = species on record: Rattus norvegicus; test: Percentage suppression of the LH in castrated rat after 2 hr of doing
Rattus norvegicus [2] = species on record: Rattus norvegicus; test: Effective dose required for maximal release of histamine from rat peritoneal mast cells; type: functional; conditions: read-out: ED50 (the source's name)
Method in brief: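 Rat peritoneal mast cells; histamine release measured. ED50 is the antagonist dose giving 50% of maximal histamine release, in micrograms per milliliter. All compounds tested as TFA salts.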

Rattus norvegicus [3] = species on record: Rattus norvegicus; test: In vitro antagonistic potency against release of luteinizing hormone (LH) from cultured rat pituitary cells.; type: functional; conditions: Pituitary gland cell, read-out: pA2 (converted)
Method in brief: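 Cultured rat pituitary cells, agonist-stimulated LH release. pA2 is the negative log of the antagonist concentration that makes a 2-fold higher agonist concentration necessary to release LH. Compounds tested as TFA salts.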

SMILES: CCNC(=O)[C@@H]1CCCN1C(=O)[C@H](CCCN=C(N)N)NC(=O)[C@H](CC(C)C)NC(=O)[C@@H](Cc1c[nH]c2ccccc12)NC(=O)[C@H](Cc1ccc(O)cc1)NC(=O)[C@H](CO)NC(=O)[C@@H](Cc1c[nH]c2ccccc12)NC(=O)CCc1ccc(F)cc1
Supression (Rattus norvegicus [1]): 88%

EC50 (Rattus norvegicus [2]): < 0.1 µg/mL
SMILES: CCNC(=O)[C@@H]1CCCN1C(=O)[C@H](CCCN=C(N)N)NC(=O)[C@H](CC(C)C)NC(=O)[C@@H](CCCCNC(=O)c1cccnc1)NC(=O)[C@H](Cc1ccc(O)cc1)N(C)C(=O)[C@H](CO)NC(=O)[C@@H](Cc1c[nH]c2ccccc12)NC(=O)CCc1ccc(F)cc1 [listing 1 of 2 here]
Supression (Rattus norvegicus [1]): 90%

EC50 (Rattus norvegicus [2]): 10.3 µg/mL (≈ 7.84 µM)
SMILES: CC(C)C[C@H](NC(=O)[C@@H](CCCCNC(=O)c1cccnc1)NC(=O)[C@H](Cc1ccc(O)cc1)N(C)C(=O)[C@H](CO)NC(=O)[C@@H](Cc1cccc2ccccc12)NC(=O)CCc1ccc(F)cc1)C(=O)N[C@@H](CCCCNC(C)C)C(=O)N1CCC[C@H]1C(=O)N[C@H](C)C(N)=O ({Propanoyl(3-(4-F-phenyl))}-[d1Nal]S[NMeY][dK](Nicotinoyl)L[Lys(iPr)]P[dA]-NH2)

EC50 (Rattus norvegicus [2]): 10 µg/mL (≈ 6.51 µM)
SMILES: CC(=O)N[C@H](Cc1ccc2ccccc2c1)C(=O)N[C@H](Cc1ccc(Cl)cc1)C(=O)N[C@H](Cc1cccnc1)C(=O)N[C@@H](CO)C(=O)N(C)[C@@H](Cc1ccc(O)cc1)C(=O)N[C@H](CCCCNC(=O)c1cccnc1)C(=O)N[C@@H](CC(C)C)C(=O)N[C@@H](CCCCNC(C)C)C(=O)N1CCC[C@H]1C(=O)N[C@H](C)C(N)=O (Ac-[d2Nal][dPhe(4-Cl)][d3Pal]S[NMeY][dK](Nicotinoyl)L[Lys(iPr)]P[dA]-NH2)

SMILES: CCNC(=O)[C@@H]1CCCN1C(=O)[C@H](CCCN=C(N)N)NC(=O)[C@H](CC(C)C)NC(=O)[C@@H](Cc1c[nH]c2ccccc12)NC(=O)[C@H](Cc1ccc(O)cc1)NC(=O)[C@H](CO)NC(=O)[C@@H](Cc1cccc2ccccc12)NC(=O)CCc1ccc(F)cc1
Kb (Rattus norvegicus [3]): 7.08 pM

SMILES: CCNC(=O)[C@@H]1CCCN1C(=O)[C@H](CCCN=C(N)N)NC(=O)[C@H](CC(C)C)NC(=O)[C@@H](Cc1c[nH]c2ccccc12)NC(=O)[C@H](Cc1ccc(O)cc1)NC(=O)[C@H](CO)NC(=O)[C@@H](Cc1c[nH]c2ccccc12)NC(=O)c1cc2cc(F)ccc2[nH]1
Kb (Rattus norvegicus [3]): 41700 pM

SMILES: CCNC(=O)[C@@H]1CCCN1C(=O)[C@H](CCCN=C(N)N)NC(=O)[C@H](CC(C)C)NC(=O)[C@@H](CCCCNC(=O)c1cccnc1)NC(=O)[C@H](Cc1ccc(O)cc1)NC(=O)[C@H](CO)NC(=O)[C@@H](Cc1c[nH]c2ccccc12)NC(=O)CCc1ccc(F)cc1
Kb (Rattus norvegicus [3]): 95.5 pM

SMILES: CCNC(=O)[C@@H]1CCCN1C(=O)[C@H](CCCN=C(N)N)NC(=O)[C@H](CC(C)C)NC(=O)[C@@H](Cc1c[nH]c2ccccc12)NC(=O)[C@H](Cc1ccc(O)cc1)NC(=O)[C@H](CO)NC(=O)[C@H](Cc1cccc2ccccc12)NC(=O)CCc1ccc(F)cc1
Kb (Rattus norvegicus [3]): 5.01 pM

SMILES: CCNC(=O)[C@@H]1CCCN1C(=O)[C@H](CCCN=C(N)N)NC(=O)[C@H](CC(C)C)NC(=O)[C@@H](Cc1c[nH]c2ccccc12)NC(=O)[C@H](Cc1ccc(O)cc1)NC(=O)[C@H](CO)NC(=O)[C@@H](Cc1c[nH]c2ccccc12)NC(=O)Cc1ccc(C(F)(F)F)cc1
Kb (Rattus norvegicus [3]): 2630 pM

SMILES: CCNC(=O)[C@@H]1CCCN1C(=O)[C@H](CCCN=C(N)N)NC(=O)[C@H](CC(C)C)NC(=O)[C@@H](Cc1c[nH]c2ccccc12)NC(=O)[C@H](Cc1ccc(O)cc1)NC(=O)[C@H](CO)NC(=O)[C@@H](Cc1c[nH]c2ccccc12)NC(=O)CCc1ccc(F)cc1F
Kb (Rattus norvegicus [3]): 14.1 pM

SMILES: CCNC(=O)[C@@H]1CCCN1C(=O)[C@H](CCCN=C(N)N)NC(=O)[C@H](CC(C)C)NC(=O)[C@@H](Cc1c[nH]c2ccccc12)NC(=O)[C@H](Cc1ccc(O)cc1)NC(=O)[C@H](CO)NC(=O)[C@H](Cc1c[nH]c2ccccc12)NC(=O)Cc1ccc(Cl)cc1
Kb (Rattus norvegicus [3]): 5500 pM

SMILES: CCNC(=O)[C@@H]1CCCN1C(=O)[C@H](CCCN=C(N)N)NC(=O)[C@H](CC(C)C)NC(=O)[C@@H](Cc1c[nH]c2ccccc12)NC(=O)[C@H](Cc1ccc(O)cc1)NC(=O)[C@H](CO)NC(=O)[C@H](Cc1c[nH]c2ccccc12)NC(=O)CCc1ccc(Cl)cc1
Kb (Rattus norvegicus [3]): 126 pM

SMILES: CCNC(=O)[C@@H]1CCCN1C(=O)[C@H](CCCN=C(N)N)NC(=O)[C@H](CC(C)C)NC(=O)[C@@H](Cc1c[nH]c2ccccc12)NC(=O)[C@H](Cc1ccc(O)cc1)NC(=O)[C@H](CO)NC(=O)[C@H](Cc1c[nH]c2ccccc12)NC(=O)CCc1ccc(F)cc1
Kb (Rattus norvegicus [3]): 589 pM

SMILES: CC(C)C[C@H](NC(=O)[C@@H](CCCCNC(=O)c1cccnc1)NC(=O)[C@H](Cc1ccc(O)cc1)N(C)C(=O)[C@H](CO)NC(=O)[C@@H](Cc1cccc2ccccc12)NC(=O)CCc1ccc(F)cc1)C(=O)N[C@@H](CCCCNC(C)C)C(=O)N1CCC[C@H]1C(=O)O
Kb (Rattus norvegicus [3]): 7760 pM

SMILES: CCNC(=O)[C@@H]1CCCN1C(=O)[C@H](CCCN=C(N)N)NC(=O)[C@H](CC(C)C)NC(=O)[C@@H](Cc1c[nH]c2ccccc12)NC(=O)[C@H](Cc1ccc(O)cc1)NC(=O)[C@H](CO)NC(=O)[C@@H](Cc1c[nH]c2ccccc12)NC(=O)CCc1ccc(Cl)cc1
Kb (Rattus norvegicus [3]): 166 pM

SMILES: CCNC(=O)[C@@H]1CCCN1C(=O)[C@H](CCCN=C(N)N)NC(=O)[C@H](CC(C)C)NC(=O)[C@@H](Cc1c[nH]c2ccccc12)NC(=O)[C@H](Cc1ccc(O)cc1)NC(=O)[C@H](CO)NC(=O)[C@H](Cc1c[nH]c2ccccc12)NC(=O)CCc1ccccc1F
Kb (Rattus norvegicus [3]): 447 pM

SMILES: CCNC(=O)[C@@H]1CCCN1C(=O)[C@H](CCCN=C(N)N)NC(=O)[C@H](CC(C)C)NC(=O)[C@@H](Cc1c[nH]c2ccccc12)NC(=O)[C@H](Cc1ccc(O)cc1)NC(=O)[C@H](CO)NC(=O)[C@@H](Cc1c[nH]c2ccccc12)NC(=O)c1cc2ccccc2[nH]1
Kb (Rattus norvegicus [3]): 851 pM

SMILES: CCNC(=O)[C@@H]1CCCN1C(=O)[C@H](CCCN=C(N)N)NC(=O)[C@H](CC(C)C)NC(=O)[C@@H](CCCCNC(=O)c1cccnc1)NC(=O)[C@H](Cc1ccc(O)cc1)N(C)C(=O)[C@H](CO)NC(=O)[C@@H](Cc1c[nH]c2ccccc12)NC(=O)CCc1ccc(F)cc1 [listing 2 of 2 here]
Kb (Rattus norvegicus [3]): 34.7 pM
